In ChEMBL document CHEMBL3616378 (J Med Chem, 2015):

Assays:
[1] = molecular target: Voltage-gated inwardly rectifying potassium channel KCNH2 (Homo sapiens, UniProt Q12809); assay: Inhibition of human ERG at 10 uM
[2] = molecular target: Metabotropic glutamate receptor 2 (Homo sapiens, UniProt Q14416, E273D); assay: Agonist activity at human recombinant mGlu2 receptor E273D mutant expressed in AV12 cells assessed as stimulation of Ca2+ mobilization after 1 hr by FLIPR assay; assay type: functional, cell-based
[3] = molecular target: T1, Metabotropic glutamate receptor 3 (Homo sapiens, UniProt Q14832); assay: Agonist activity at wild type human recombinant mGlu3 receptor expressed in AV12 cells assessed as stimulation of Ca2+ mobilization after 1 hr by FLIPR assay; assay type: functional, cell-based
[4] = molecular target: Metabotropic glutamate receptor 3 (Homo sapiens, UniProt Q14832, D279E/Q306L); assay: Agonist activity at human recombinant mGlu3 receptor D279E and Q306L mutant expressed in AV12 cells assessed as stimulation of Ca2+ mobilization after 1 hr by FLIPR assay; assay type: functional, cell-based
[5] = Aqueous solubility of the compound at pH 7.4; assay type: physicochemical
[6] = Solubility of the compound in DMSO at 20 uM; assay type: physicochemical
[7] = Metabolic stability of the compound in mouse hepatocytes assessed as loss of compound at 2 uM; assay type: ADME, cell-based, Hepatocyte; conditions: read-out: Drug degradation
Summary of the method: (§1)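 Hepatocytes from mouse, rat, dog and human; compound tested at 2 µM; percent loss of parent compound measured.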

[8] = Metabolic stability of the compound in rat hepatocytes assessed as loss of compound at 2 uM; assay type: ADME, cell-based, Hepatocyte; conditions: read-out: Drug degradation; summary of the method: as §1
[9] = Fraction unbound in human plasma; assay type: ADME, cell-free
[10] = AUC (0 to 24 hrs) in Sprague-Dawley rat at 1 mg/kg, iv; assay type: ADME, organism-based; design: time < 24 hr, dose 1 mg/kg, route intravenous; conditions: in vivo
Summary of the method: (§2)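 Fasted male Sprague–Dawley rats (~250 g) received a single dose of compound dissolved in water and adjusted to pH 7–7.5 with NaOH, given iv, by oral gavage or ip. Serial blood samples (11–12 per rat) were drawn from a jugular vein catheter into EDTA and kept frozen. Plasma was mixed with methanol:water (1:1) containing an analogue internal standard for analysis. Mean plasma parameters are reported.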

[11] = Cmax in Sprague-Dawley rat at 1 mg/kg, iv; assay type: ADME, organism-based; design: dose 1 mg/kg, route intravenous; conditions: in vivo; summary of the method: as §2
[12] = Half life in Sprague-Dawley rat at 1 mg/kg, iv; assay type: ADME, organism-based; conditions: in vivo; summary of the method: as §2
[13] = Cmax in Sprague-Dawley rat at 5 mg/kg, po; assay type: ADME, organism-based; design: dose 5 mg/kg, route oral; conditions: in vivo; summary of the method: as §2
[14] = Tmax in Sprague-Dawley rat at 5 mg/kg, po; assay type: ADME, organism-based; conditions: in vivo
Summary of the method: (§3)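 Compound dissolved in water, pH adjusted to 7–7.5 with NaOH; single dose to fasted male Sprague–Dawley rats (~250 g) by oral gavage, intravenous or intraperitoneal route. Serial blood (11–12 samples per rat) from jugular vein catheter into EDTA tubes, centrifuged, frozen; 25 µL plasma mixed with methanol:water (1:1) containing analogue internal standard.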

[15] = Oral bioavailability in Sprague-Dawley rat at 5 mg/kg; assay type: ADME, organism-based; conditions: in vivo; summary of the method: as §3
[16] = AUC (0 to 24 hrs) in Sprague-Dawley rat at 3 mg/kg, ip; assay type: ADME, organism-based; design: time < 24 hr, dose 3 mg/kg, route intraperitoneal; conditions: in vivo; summary of the method: as §2
[17] = Tmax in Sprague-Dawley rat at 3 mg/kg, ip; assay type: ADME, organism-based; conditions: in vivo; summary of the method: as §3
[18] = Bioavailability in Sprague-Dawley rat at 3 mg/kg, ip; assay type: ADME, organism-based; conditions: in vivo; summary of the method: as §2
[19] = Cmax in Sprague-Dawley rat at 10 mg/kg, ip; assay type: ADME, organism-based; design: dose 10 mg/kg, route intraperitoneal; conditions: in vivo; summary of the method: as §2
[20] = Plasma concentration in Sprague-Dawley rat at 1 mg/kg, ip after 0.5 hrs; assay type: ADME, organism-based
Summary of the method: (§4)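 Separate experiment: single ip doses of 1, 3 and 10 mg/kg to rats, compound in water adjusted to pH 7–7.5 with NaOH; plasma (with csf) sampled at 0.5, 1 and 4 h; mean plasma concentrations ± SEM reported.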

[21] = Plasma concentration in Sprague-Dawley rat at 10 mg/kg, ip after 0.5 hrs; assay type: ADME, organism-based; summary of the method: as §4
[22] = molecular target: Metabotropic glutamate receptor 2 (Homo sapiens, UniProt Q14416); assay: Displacement of [3H]-459477 from human recombinant mGlu2 receptor expressed in AV12 cells after 90 mins by liquid scintillation counting; assay type: cell-based
[23] = molecular target: T1, Metabotropic glutamate receptor 3; assay: Displacement of [3H]-459477 from human recombinant mGlu3 receptor expressed in AV12 cells after 90 mins by liquid scintillation counting; assay type: cell-based
[24] = Plasma concentration in Sprague-Dawley rat at 10 mg/kg, ip after 1 hr; assay type: ADME, organism-based; summary of the method: as §4
[25] = Plasma concentration in Sprague-Dawley rat at 1 mg/kg, ip after 4 hrs; assay type: ADME, organism-based; summary of the method: as §4
[26] = Drug level in Sprague-Dawley rat cerebrospinal fluid at 1 mg/kg, ip after 0.5 hrs; assay type: ADME, organism-based; conditions: read-out: Drug uptake
Summary of the method: (§5)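 Male Sprague–Dawley rats received single ip doses of 1, 3 or 10 mg/kg. Cerebrospinal fluid and plasma levels were determined at 0.5, 1 and 4 h. Mean csf concentration (nM ± SEM) is reported.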

[27] = molecular target: T1, Metabotropic glutamate receptor 3; assay: Agonist activity at human recombinant mGlu3 receptor expressed in AV12 cells assessed as inhibition of forskolin-stimulated cAMP production after 1 hr by fluorescence assay; assay type: functional, cell-based
[28] = molecular target: T1, Metabotropic glutamate receptor 3; assay: Antagonist activity at human recombinant mGlu3 receptor expressed in AV12 cells assessed as reversal of DCG-4-inhibited, forskolin-stimulated cAMP production after 1 hr by fluorescence assay; assay type: functional, cell-based
[29] = molecular target: T1, Metabotropic glutamate receptor 3; assay: Agonist activity at human recombinant mGlu3 receptor expressed in AV12 cells assessed as stimulation of Ca2+ mobilization after 1.5 hrs by FLIPR assay; assay type: functional, cell-based
[30] = molecular target: T1, Metabotropic glutamate receptor 3; assay: Antagonist activity at human recombinant mGlu3 receptor expressed in AV12 cells assessed as inhibition of glutamate-stimulated Ca2+ mobilization after 1.5 hrs by FLIPR assay; assay type: functional, cell-based
[31] = molecular target: Metabotropic glutamate receptor 1 (Homo sapiens, UniProt Q13255); assay: Agonist activity at human recombinant mGlu1 receptor expressed in AV12 cells assessed as stimulation of Ca2+ mobilization after 1 hr by FLIPR assay; assay type: functional, cell-based
[32] = molecular target: Metabotropic glutamate receptor 4 (Homo sapiens, UniProt Q14833); assay: Antagonist activity at human recombinant mGlu4 receptor expressed in AV12 cells assessed as inhibition of glutamate-stimulated Ca2+ mobilization after 1 hr by FLIPR assay; assay type: functional, cell-based
[33] = molecular target: Metabotropic glutamate receptor 5 (Homo sapiens, UniProt P41594); assay: Agonist activity at human recombinant mGlu5 receptor expressed in AV12 cells assessed as stimulation of Ca2+ mobilization after 1 hr by FLIPR assay; assay type: functional, cell-based
[34] = molecular target: Metabotropic glutamate receptor 6 (Homo sapiens, UniProt O15303); assay: Agonist activity at human recombinant mGlu6 receptor expressed in AV12 cells assessed as inhibition of forskolin-stimulated cAMP production after 1 hr by fluorescence assay; assay type: functional, cell-based
[35] = molecular target: T2, Metabotropic glutamate receptor 7 (Homo sapiens, UniProt Q14831); assay: Agonist activity at human recombinant mGlu7 receptor expressed in AV12 cells assessed as stimulation of Ca2+ mobilization after 1 hr by FLIPR assay; assay type: functional, cell-based
[36] = molecular target: T2, Metabotropic glutamate receptor 7; assay: Antagonist activity at human recombinant mGlu7 receptor expressed in AV12 cells assessed as inhibition of glutamate-stimulated Ca2+ mobilization after 1 hr by FLIPR assay; assay type: functional, cell-based
[37] = Drug level in Sprague-Dawley rat cerebrospinal fluid at 10 mg/kg, ip after 0.5 hrs; assay type: ADME, organism-based; conditions: read-out: Drug uptake; summary of the method: as §5
Rattus norvegicus = assay: Toxicity in Sprague-Dawley rat assessed as impairment of neuromuscular coordination at 10 mg/kg, ip after 2 to 3 hrs by rotarod test; assay type: organism-based; conditions: in vivo

T1 sequence (Q14832 whole entry): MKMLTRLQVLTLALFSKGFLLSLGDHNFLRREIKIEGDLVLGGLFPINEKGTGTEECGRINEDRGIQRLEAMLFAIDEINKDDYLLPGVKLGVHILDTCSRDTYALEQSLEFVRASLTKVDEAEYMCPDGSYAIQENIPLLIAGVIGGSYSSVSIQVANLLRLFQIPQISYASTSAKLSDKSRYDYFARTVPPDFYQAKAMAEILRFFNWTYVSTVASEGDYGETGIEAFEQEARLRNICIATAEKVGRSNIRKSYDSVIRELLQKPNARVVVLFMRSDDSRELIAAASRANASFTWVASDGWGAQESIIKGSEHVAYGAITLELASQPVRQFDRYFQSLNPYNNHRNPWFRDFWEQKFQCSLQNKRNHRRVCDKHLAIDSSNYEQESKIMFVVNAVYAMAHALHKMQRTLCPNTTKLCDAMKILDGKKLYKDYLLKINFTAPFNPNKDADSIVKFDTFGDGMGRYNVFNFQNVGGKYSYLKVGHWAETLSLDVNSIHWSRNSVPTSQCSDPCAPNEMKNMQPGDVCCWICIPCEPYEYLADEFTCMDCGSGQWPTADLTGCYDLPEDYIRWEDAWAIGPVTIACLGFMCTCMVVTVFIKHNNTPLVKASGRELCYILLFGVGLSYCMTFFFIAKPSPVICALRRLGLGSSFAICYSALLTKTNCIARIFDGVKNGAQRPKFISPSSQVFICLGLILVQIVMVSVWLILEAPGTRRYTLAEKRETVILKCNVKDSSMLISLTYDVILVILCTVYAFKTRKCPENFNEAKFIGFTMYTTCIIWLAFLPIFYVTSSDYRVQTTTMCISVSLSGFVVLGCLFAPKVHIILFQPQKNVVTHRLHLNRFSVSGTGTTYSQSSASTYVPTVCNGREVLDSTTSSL
T2 sequence (Q14831 whole entry): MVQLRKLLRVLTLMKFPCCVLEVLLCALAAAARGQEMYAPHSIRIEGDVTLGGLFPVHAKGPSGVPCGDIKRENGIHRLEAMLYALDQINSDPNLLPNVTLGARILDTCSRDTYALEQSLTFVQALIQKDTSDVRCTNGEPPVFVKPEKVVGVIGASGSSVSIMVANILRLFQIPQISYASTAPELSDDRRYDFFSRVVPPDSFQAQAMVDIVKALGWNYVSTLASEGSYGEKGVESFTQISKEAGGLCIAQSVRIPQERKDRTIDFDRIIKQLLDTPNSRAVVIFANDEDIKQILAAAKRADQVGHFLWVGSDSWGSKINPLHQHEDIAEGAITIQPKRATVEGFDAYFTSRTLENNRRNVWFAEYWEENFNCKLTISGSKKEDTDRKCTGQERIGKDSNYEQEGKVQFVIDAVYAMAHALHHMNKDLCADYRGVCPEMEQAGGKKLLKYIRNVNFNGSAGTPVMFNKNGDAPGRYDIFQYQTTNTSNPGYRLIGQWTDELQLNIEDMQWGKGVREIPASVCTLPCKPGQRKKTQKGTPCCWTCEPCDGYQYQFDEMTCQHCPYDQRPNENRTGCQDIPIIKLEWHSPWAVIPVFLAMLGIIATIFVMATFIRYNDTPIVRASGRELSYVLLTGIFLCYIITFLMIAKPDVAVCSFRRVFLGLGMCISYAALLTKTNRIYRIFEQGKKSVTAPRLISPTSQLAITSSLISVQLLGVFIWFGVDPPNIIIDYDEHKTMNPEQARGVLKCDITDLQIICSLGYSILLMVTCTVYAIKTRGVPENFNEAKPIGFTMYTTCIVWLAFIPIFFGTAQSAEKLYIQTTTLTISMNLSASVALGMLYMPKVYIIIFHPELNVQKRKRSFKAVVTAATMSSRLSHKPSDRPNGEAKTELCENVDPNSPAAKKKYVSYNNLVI
Metabotropic glutamate receptor 2 (Homo sapiens, UniProt Q14416), sequence (Q14416 whole entry): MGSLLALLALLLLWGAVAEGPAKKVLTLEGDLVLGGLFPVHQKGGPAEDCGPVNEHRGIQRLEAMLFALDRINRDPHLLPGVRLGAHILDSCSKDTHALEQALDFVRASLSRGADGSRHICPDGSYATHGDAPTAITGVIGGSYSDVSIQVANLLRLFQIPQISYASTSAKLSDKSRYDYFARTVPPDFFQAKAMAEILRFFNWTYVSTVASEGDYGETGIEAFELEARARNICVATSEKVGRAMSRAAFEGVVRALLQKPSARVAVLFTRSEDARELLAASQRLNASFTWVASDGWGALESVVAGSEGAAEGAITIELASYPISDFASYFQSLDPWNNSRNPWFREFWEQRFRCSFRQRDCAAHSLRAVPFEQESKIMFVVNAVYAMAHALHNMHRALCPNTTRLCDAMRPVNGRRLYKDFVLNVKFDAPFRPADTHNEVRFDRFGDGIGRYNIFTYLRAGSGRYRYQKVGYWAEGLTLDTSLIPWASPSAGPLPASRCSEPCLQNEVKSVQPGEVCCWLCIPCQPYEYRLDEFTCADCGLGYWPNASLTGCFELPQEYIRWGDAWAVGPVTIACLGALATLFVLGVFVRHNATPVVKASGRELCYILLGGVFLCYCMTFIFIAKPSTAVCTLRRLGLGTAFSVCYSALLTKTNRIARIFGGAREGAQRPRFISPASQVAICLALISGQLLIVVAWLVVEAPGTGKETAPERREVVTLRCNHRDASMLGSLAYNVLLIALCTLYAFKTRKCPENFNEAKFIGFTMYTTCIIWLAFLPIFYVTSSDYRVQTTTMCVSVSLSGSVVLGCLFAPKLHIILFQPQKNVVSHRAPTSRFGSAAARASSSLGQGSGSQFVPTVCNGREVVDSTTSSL
Metabotropic glutamate receptor 5, sequence (P41594 whole entry): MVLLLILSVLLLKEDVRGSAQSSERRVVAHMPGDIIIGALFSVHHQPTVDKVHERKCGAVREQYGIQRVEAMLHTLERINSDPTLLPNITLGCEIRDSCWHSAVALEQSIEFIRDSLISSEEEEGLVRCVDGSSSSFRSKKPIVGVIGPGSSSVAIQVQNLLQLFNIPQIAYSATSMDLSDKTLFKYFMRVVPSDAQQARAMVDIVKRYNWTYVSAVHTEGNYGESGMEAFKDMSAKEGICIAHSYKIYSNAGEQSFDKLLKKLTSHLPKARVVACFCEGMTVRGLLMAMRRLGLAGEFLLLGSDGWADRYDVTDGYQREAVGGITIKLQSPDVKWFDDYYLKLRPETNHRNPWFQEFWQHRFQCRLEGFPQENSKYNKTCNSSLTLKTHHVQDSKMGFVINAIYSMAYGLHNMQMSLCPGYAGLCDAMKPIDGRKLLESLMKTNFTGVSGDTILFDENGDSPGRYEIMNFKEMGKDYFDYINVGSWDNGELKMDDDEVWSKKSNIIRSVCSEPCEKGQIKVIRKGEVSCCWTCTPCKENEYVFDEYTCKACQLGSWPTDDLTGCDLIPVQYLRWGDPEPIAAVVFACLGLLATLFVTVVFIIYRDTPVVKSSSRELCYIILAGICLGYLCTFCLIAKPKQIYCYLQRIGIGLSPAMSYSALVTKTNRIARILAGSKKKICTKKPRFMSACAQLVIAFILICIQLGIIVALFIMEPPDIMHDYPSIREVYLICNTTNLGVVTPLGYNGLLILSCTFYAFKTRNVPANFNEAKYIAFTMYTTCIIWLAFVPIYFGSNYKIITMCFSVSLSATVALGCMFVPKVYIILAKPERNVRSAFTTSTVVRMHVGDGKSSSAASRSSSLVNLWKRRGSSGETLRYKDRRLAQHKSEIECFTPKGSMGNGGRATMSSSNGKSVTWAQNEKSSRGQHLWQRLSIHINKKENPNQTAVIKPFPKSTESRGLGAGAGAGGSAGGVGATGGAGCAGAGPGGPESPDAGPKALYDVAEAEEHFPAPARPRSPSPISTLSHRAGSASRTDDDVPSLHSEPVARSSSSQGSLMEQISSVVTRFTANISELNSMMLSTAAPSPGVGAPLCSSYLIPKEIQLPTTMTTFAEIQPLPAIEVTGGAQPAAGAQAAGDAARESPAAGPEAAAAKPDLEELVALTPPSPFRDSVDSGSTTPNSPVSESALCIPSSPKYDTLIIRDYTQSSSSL
Metabotropic glutamate receptor 6, sequence (O15303 whole entry): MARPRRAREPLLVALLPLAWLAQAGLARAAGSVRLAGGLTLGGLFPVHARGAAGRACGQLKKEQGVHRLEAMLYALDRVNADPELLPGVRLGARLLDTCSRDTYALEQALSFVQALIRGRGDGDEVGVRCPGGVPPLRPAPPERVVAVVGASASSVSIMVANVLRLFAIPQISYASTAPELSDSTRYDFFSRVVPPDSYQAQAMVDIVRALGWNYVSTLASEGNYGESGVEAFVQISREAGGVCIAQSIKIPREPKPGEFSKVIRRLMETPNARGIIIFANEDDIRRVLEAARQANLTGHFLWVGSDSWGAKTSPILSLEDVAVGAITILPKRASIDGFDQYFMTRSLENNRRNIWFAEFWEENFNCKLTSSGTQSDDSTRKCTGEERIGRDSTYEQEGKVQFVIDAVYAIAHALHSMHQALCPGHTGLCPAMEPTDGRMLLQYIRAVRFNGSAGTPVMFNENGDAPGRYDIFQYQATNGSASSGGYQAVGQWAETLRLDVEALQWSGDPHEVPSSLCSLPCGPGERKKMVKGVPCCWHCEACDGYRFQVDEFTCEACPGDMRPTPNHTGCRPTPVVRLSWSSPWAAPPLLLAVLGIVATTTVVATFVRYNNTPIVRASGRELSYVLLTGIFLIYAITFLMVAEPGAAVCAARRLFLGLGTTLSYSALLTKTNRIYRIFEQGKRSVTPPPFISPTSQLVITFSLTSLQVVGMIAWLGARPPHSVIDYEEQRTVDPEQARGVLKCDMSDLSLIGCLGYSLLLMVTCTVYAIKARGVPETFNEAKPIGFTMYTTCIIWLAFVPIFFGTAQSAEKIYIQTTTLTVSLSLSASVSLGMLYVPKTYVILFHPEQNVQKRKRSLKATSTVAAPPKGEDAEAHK

EC50 [2]: 0.0463 µM
EC50 [3]: 5.68 µM
EC50 [4]: 1.17 µM
solubility [5]: > 0.1 mM
solubility at 20 µM [6]: > 10 mM
metabolised at 2 µM [7]: < 10%
metabolised at 2 µM [8]: < 10%
fraction unbound [9]: > 0.98
AUC(0-t) at 24 h [10]: 4.91 µM·h
Cmax [11]: 9.54 µM
half-life [12]: 198 min
Cmax [13]: 0.22 µM
Tmax [14]: 30 min
bioavailability [15]: 4%
AUC(0-t) at 24 h [16]: 10.8 µM·h
Tmax [17]: 19.8 min
bioavailability [18]: 73%
Cmax [19]: 31.1 µM
concentration at 0.5 h [20]: 6 µM
concentration at 0.5 h [21]: 40.1 µM
Ki [22]: 0.144 µM
Ki [23]: 0.156 µM
concentration at 1 h [24]: 23.6 µM
concentration at 4 h [25]: 0.314 µM
concentration at 0.5 h [26]: 0.0488 µM
EC50 [27]: 0.129 µM
IC50 [28]: 2.73 µM
EC50 [29]: > 25 µM
IC50 [30]: 25.2 µM
EC50 [31]: > 25 µM
IC50 [32]: > 12.5 µM
EC50 [33]: > 25 µM
EC50 [34]: 3.45 µM
EC50 [35]: > 25 µM
IC50 [36]: > 12.5 µM
concentration at 0.5 h [37]: 0.235 µM
SMILES: N[C@@]1(C(=O)O)C[C@@H](Sc2nc[nH]n2)[C@H]2[C@H](C(=O)O)[C@H]21
inhibition (INH) [1]: Not Active
Activity (Rattus norvegicus): Non-toxic
